Results: ChEMBL document CHEMBL2417357, “Synthesis and antiprotozoal activities of benzyl phenyl ether diamidine derivatives” (Eur J Med Chem, 2013)
Activity calls are given as the source filed them. The rule behind the calls is not given here.

What was measured:
[1] = Selectivity index, ratio of IC50 for rat L6 cells to IC50 for chloroquine-resistant Plasmodium falciparum K1; assay type: toxicity, cell-based; settings: read-out: Ratio IC50
In short: (§1)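 SI = IC50 in rat L6 myoblasts / IC50 against the parasite (T. b. rhodesiense STIB900 or P. falciparum K1). Each IC50 is the average of duplicate determinations.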

L6 = test: Cytotoxicity against rat L6 cells after 72 hrs by Alamar blue assay; assay type: cell-based; settings: L6, 72 h
In short: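 Rat L6 myoblast cells; cytotoxic IC50 taken as the average of duplicate determinations.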

[2] = system: Trypanosoma brucei rhodesiense; test: Antitrypanosomal activity against Trypanosoma brucei rhodesiense STIB900 infected in NMRI mouse assessed as cured animal at 5 mg/kg, ip administered for 4 days; assay type: functional, organism-based; set-up: dose 5 mg/kg
In short: (§2)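 Acute model in female NMRI mice infected with T. b. rhodesiense STIB900. Single daily doses given for four days, intraperitoneally or orally. Mice surviving 60 days post-infection without parasitaemia relapse counted as cured; result reported as cured/infected out of 4 mice per group, with mean survival in days.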

[3] = Selectivity index, ratio of IC50 for rat L6 cells to IC50 for amastigotes of Leishmania donovani; assay type: toxicity, cell-based; settings: read-out: Ratio IC50
In short: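 SI = IC50 in rat L6 myoblasts / IC50 against L. donovani MHOM/SD/62/IS-CL2D axenic amastigotes. The amastigote IC50 is the average of at least two determinations; the L6 IC50 is the average of duplicates.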

[4] = system: Trypanosoma brucei rhodesiense; test: Antitrypanosomal activity against Trypanosoma brucei rhodesiense STIB900 infected in NMRI mouse assessed as mean survival days at 5 mg/kg, ip administered for 4 days; assay type: functional; settings: route intraperitoneal
In short: (§3)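 Female NMRI mice, acute infection model with T. b. rhodesiense STIB900. Compound given as a single daily dose for four days, intraperitoneally or orally. Cure means survival to 60 days post-infection without parasitaemia relapse. Mean survival recorded in days.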

[5] = Selectivity index, ratio of IC50 for rat L6 cells to IC50 for Trypanosoma brucei rhodesiense STIB900; assay type: toxicity, cell-based; settings: read-out: Ratio IC50; in short: as §1
[6] = system: Trypanosoma brucei rhodesiense; test: Antitrypanosomal activity against Trypanosoma brucei rhodesiense STIB900 after 72 hrs by Alamar blue assay; assay type: functional, organism-based; settings: STIB900, 72 h
Leishmania donovani = test: Antileishmanial activity against amastigotes of Leishmania donovani MHOM/SD/62/IS-CL2D; assay type: functional, organism-based
In short: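 Axenic amastigotes of L. donovani MHOM/SD/62/IS-CL2D; IC50 taken as the average of at least two determinations.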

Plasmodium falciparum = test: Antiplasmodial activity against chloroquine-resistant Plasmodium falciparum K1; assay type: functional, organism-based
In short: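 Chloroquine-resistant K1 strain tested in vitro. IC50 is the average of duplicate determinations.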

[7] = system: Trypanosoma brucei rhodesiense; test: Antitrypanosomal activity against Trypanosoma brucei rhodesiense STIB900 infected in NMRI mouse assessed as mean survival days at 25 mg/kg, po administered for 4 days; assay type: functional; in short: as §3
[8] = system: Trypanosoma brucei rhodesiense; test: Antitrypanosomal activity against Trypanosoma brucei rhodesiense STIB900 infected in NMRI mouse assessed as cured animal at 25 mg/kg, po administered for 4 days; assay type: functional, organism-based; set-up: dose 25 mg/kg; in short: as §2

SMILES | selectivity ratio [1] | IC50 (L6) [µM] | Activity [2] | selectivity ratio [3] | MSD [4] [days] | selectivity ratio [5] | IC50 [6] [µM] | IC50 (Leishmania donovani) [µM] | IC50 (Plasmodium falciparum) [µM] | MSD [7] [days] | Activity [8]
COc1cc(C(=N)N)cc(OC)c1OCc1cccc(C(=N)N)c1.Cl.Cl | 416 | 96 | inactive | < 1 | 16.25 | 524 | 0.183 | > 100 | 0.231 | – | –
COc1cc(C(=N)N)cc(Br)c1OCc1cccc(C(=N)N)c1.Cl.Cl | 747 | 21.6 | inactive | < 2 | >45.75 | 4070 | 0.005 | 11.4 | 0.0289 | – | –
Cl.Cl.N=C(N)c1cccc(COc2ccc(C(=N)N)cc2[N+](=O)[O-])c1 | 592 | 10.8 | inactive | < 1 | 23.25 | 324 | 0.034 | 11.3 | 0.018 | – | –
COc1cc(C(=N)N)cc(I)c1OCc1cccc(C(=N)N)c1.Cl | 760 | 18.6 | inactive | 3 | 35.75 | 6210 | 0.003 | 6.01 | 0.0245 | – | –
N=C(N)c1ccc(COc2c(Br)cc(C(=N)N)cc2Br)cc1 | 849 | 21.5 | inactive | 5 | 30 | 1260 | 0.017 | 4.09 | 0.025 | – | –
N=C(N)c1ccc(COc2c(I)cc(C(=N)N)cc2I)cc1 | 746 | 13.8 | inactive | 9 | 24.5 | 1170 | 0.012 | 1.6 | 0.019 | – | –
N=C(N)c1cccc(COc2c(Cl)cc(C(=N)N)cc2Cl)c1 | 3 | 0.57 | inactive | < 1 | 27.5 | 57 | 0.01 | 6.51 | 0.185 | – | –
CO/N=C(\N)c1cccc(COc2ccc(/C(N)=N/OC)cc2I)c1.Cl.Cl | 13 | 81 | – | < 1 | – | 2 | 34.7 | > 100 | 6.3 | 22.25 | inactive
Cl.Cl.N/C(=N\O)c1cccc(COc2ccc(/C(N)=N/O)cc2I)c1 | < 1 | 4.73 | – | < 1 | – | < 1 | 50.2 | > 50 | 7.31 | 20 | inactive
N=C(N)c1cccc(COc2ccc(C(=N)N)cc2Cl)c1 | 275 | 13.9 | inactive | 5 | 24.5 | 1900 | 0.007 | 2.91 | 0.051 | – | –
N=C(N)c1ccc(COc2ccc(C(=N)N)cc2)cc1 | 89 | 6.96 | inactive | < 14 | 22.5 | 77 | 0.091 | 8.77 | 0.078 | – | –
Cl.Cl.N/C(=N\O)c1ccc(COc2ccc(/C(N)=N/O)cc2Br)cc1 | < 1 | 6.6 | – | < 1 | – | < 1 | 24 | > 100 | > 11.1 | 28.75 | inactive
Cl.Cl.N/C(=N\O)c1ccc(COc2ccc(/C(N)=N/O)cc2I)cc1 | 3 | 18.1 | – | < 1 | – | < 1 | 25.8 | > 100 | 5.29 | 29.75 | inactive
COc1cc(C(=N)N)ccc1OCc1cccc(C(=N)N)c1 | 2760 | 85.4 | inactive | 3 | 22 | 4400 | 0.019 | 28.6 | 0.031 | – | –
COc1cc(/C(N)=N/O)cc(I)c1OCc1cccc(/C(N)=N/O)c1.Cl.Cl | < 3 | 32.1 | – | < 1 | – | < 1 | 38.7 | > 94.5 | > 9.45 | 20.5 | inactive
N=C(N)c1cccc(COc2c(Br)cc(C(=N)N)cc2Br)c1 | 39 | 4.7 | inactive | 1 | >35.25 | 1270 | 0.004 | 3.37 | 0.12 | – | –
COc1cc(/C(N)=N/O)cc(Br)c1OCc1cccc(/C(N)=N/O)c1.Cl.Cl | < 3 | 28.9 | – | < 1 | – | < 1 | 87.9 | > 100 | > 10.4 | 31.75 | inactive
CO/N=C(\N)c1cccc(COc2ccc(/C(N)=N/OC)cc2Br)c1.Cl.Cl | < 10 | 99.4 | – | 17 | – | 1 | 79.1 | 5.66 | > 9.96 | >60 | Active
N=C(N)c1cccc(COc2c(I)cc(C(=N)N)cc2I)c1 | 291 | 19.3 | inactive | 14 | 21.25 | 5680 | 0.003 | 1.39 | 0.0664 | – | –
N=C(N)c1ccc(COc2c(Cl)cc(C(=N)N)cc2Cl)cc1 | 2020 | 28.5 | inactive | 4 | 30.25 | 1170 | 0.024 | 6.4 | 0.014 | – | –
N=C(N)c1ccc(COc2cccc(C(=N)N)c2)cc1 | 99 | 19.3 | inactive | < 1 | 19 | 694 | 0.028 | 42.1 | 0.195 | – | –
Cl.Cl.N/C(=N\O)c1cccc(COc2c(I)cc(/C(N)=N/O)cc2I)c1 | 2.14 | 15.8 | – | 2 | – | 1 | 13.6 | 6.63 | 7.38 | 5.75 | inactive
N=C(N)c1ccc(COc2ccc(C(=N)N)cc2Br)cc1 | 1250 | 4.99 | inactive | 2 | 29 | 322 | 0.016 | 2.02 | 0.004 | – | –
COc1cc(C(=N)N)cc(OC)c1OCc1ccc(C(=N)N)cc1.Cl.Cl | 1180 | 209 | inactive | < 2 | 15 | 1910 | 0.11 | > 100 | 0.177 | – | –
Cl.Cl.N/C(=N\O)c1cccc(COc2ccc(/C(N)=N/O)cc2Br)c1 | < 1 | 4.39 | – | < 1 | – | < 1 | 14.7 | > 100 | 5.8 | 12.75 | inactive
CO/N=C(\N)c1cccc(COc2c(Cl)cc(/C(N)=N/OC)cc2Cl)c1.Cl.Cl.Cl.Cl | 18 | 108 | – | < 2 | – | 2 | 60.1 | > 50 | 5.91 | 21.75 | inactive
